Legend:
[1] = Cardiotonic activity in guinea pig left atrial muscles assessed as minimum positive inotropic effective concentration causing myocardial contraction; assay type: functional, Cavia porcellus, Muscle tissue
Summary of the method: (§1)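 Guinea pig left atrial or right ventricular strips were perfused with Tyrode's solution, held at 1 g tension and paced at 2 Hz (2 ms, twice threshold). After about 60 min stabilisation, drug was added cumulatively. PIECmin was recorded as the lowest concentration that increased myocardial contraction.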

[2] = Cardiotonic activity in guinea pig right ventricular muscles assessed as minimum positive inotropic effective concentration causing myocardial contraction; assay type: functional, Cavia porcellus, Muscle tissue; summary of the method: as §1
[3] = Cardiotonic activity in guinea pig left atrial muscles assessed as maximum positive inotropic effective concentration causing myocardial contraction relative to basal level; assay type: functional, Cavia porcellus, Muscle tissue
Summary of the method: (§2)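 Isolated left atrial or right ventricular strips from adult guinea pigs (300–500 g; pentobarbital 25 mg/kg i.p.; heart retrogradely perfused with Tyrode's, pH not stated). Tissue held at 1 g tension, paced at 2 Hz (2 ms pulses, twice threshold), stabilised about 60 min, then given cumulative drug additions. Maximal inotropic effect taken at the concentration just before arrhythmia onset.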

[4] = Cardiotonic activity in guinea pig right ventricular muscles assessed as maximum positive inotropic effective concentration causing myocardial contraction relative to basal level; assay type: functional, Cavia porcellus, Muscle tissue; summary of the method: as §2
[5] = Safety index, ratio of arrhythmogenic concentration to minimum positive inotropic effective concentration causing myocardial contraction in guinea pig left atrial muscles; assay type: toxicity, tissue-based, Cavia porcellus, Muscle tissue; details: for selectivity ratio: isolated left atrial muscles
Summary of the method: (§3)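 Paced guinea pig left atrial or right ventricular strips (1 g tension, 2 Hz) received cumulative drug addition. The lowest concentration raising contraction (PIECmin) and the concentration inducing arrhythmia were both recorded. Safety index was calculated as the ratio of the arrhythmogenic concentration to PIECmin.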

[6] = Safety index, ratio of arrhythmogenic concentration to minimum positive inotropic effective concentration causing myocardial contraction in guinea pig right ventricular muscles; assay type: toxicity, tissue-based, Cavia porcellus, Muscle tissue; details: for selectivity ratio: isolated right ventricular muscles; summary of the method: as §3

SMILES	Activity [1]	Activity [2]	Activity [3]	Activity [4]	selectivity ratio [5]	selectivity ratio [6]	Ratio [5]	Ratio [6]
C[C@@H]1O[C@H](O[C@H]2CC[C@]3(C)[C@H]4CC[C@]5(C)[C@@H](C6=CC(=O)OC6)CC[C@]5(O)[C@@H]4CC[C@]3(O)C2)[C@H](O)[C@H](O)[C@H]1O [PERIPLORHAMNOSIDE]	0.05 µM	0.25 µM	381%	355%	11	8.8		
CO[C@H]1[C@@H](O[C@H]2CC[C@]3(C=O)[C@H]4CC[C@]5(C)[C@@H](C6=CC(=O)OC6)CC[C@]5(O)[C@@H]4CC[C@]3(O)C2)O[C@H](C)[C@@H](O)[C@H]1O (stereo in doubt; 20) [STROPHATHOJAVOSIDE]	0.5 µM	0.5 µM	225%	350%			2.5	4
C[C@]12CC[C@H]3[C@@H](CC[C@]4(O)C[C@@H](O)CC[C@]34C=O)[C@@]1(O)CC[C@@H]2C1=CC(=O)OC1 [STROPHANTHIDIN]	1 µM	4.8 µM	165%	240%	9	8.7		
C[C@@H]1O[C@H](O[C@@H]2CC[C@]3(C=O)[C@H]4CC[C@]5(C)[C@@H](C6=CC(=O)OC6)CC[C@]5(O)[C@@H]4CC[C@]3(O)C2)[C@H](O)[C@H](O)[C@H]1O [ANTIAROSIDE C]	2.75 µM	4 µM	208%	229%	15	9.7		
CO[C@H]1[C@@H](O[C@H]2CC[C@]3(C=O)[C@H]4C[C@@H](O)[C@]5(C)[C@@H](C6=CC(=O)OC6)CC[C@]5(O)[C@@H]4CC[C@]3(O)C2)O[C@H](C)[C@@H](O)[C@@H]1O [TOXICARIOSIDE B]	0.1 µM		163%		10			
C[C@@H]1O[C@H](O[C@H]2CC[C@@]3(C(=O)O[C@@H]4O[C@H](CO)[C@@H](O)[C@H](O)[C@H]4O)[C@H](CC[C@@H]4[C@@H]3CC[C@]3(C)[C@@H](C5=CC(=O)OC5)CC[C@]43O)C2)[C@H](O)[C@H](O)[C@H]1O [ANTIAROSIDE F]	1.42 µM	3.17 µM	140%	618%	6	5.8		
C[C@@H]1O[C@H](O[C@H]2CC[C@]3(CO)[C@H]4CC[C@]5(C)[C@@H](C6=CC(=O)OC6)CC[C@]5(O)[C@@H]4CC[C@]3(O)C2)[C@H](O)[C@H](O)[C@H]1O [CONVALLATOXOL]	0.1 µM	0.25 µM	138%	625%	5	20		
C[C@H]1O[C@H](O[C@H]2CC[C@]3(C=O)[C@H]4C[C@@H](O)[C@]5(C)[C@@H](C6=CC(=O)OC6)CC[C@]5(O)[C@@H]4CC[C@]3(O)C2)[C@H](O)[C@H](O)[C@H]1O	0.5 µM	2 µM	220%	200%	10	15		
C[C@@H]1O[C@@H](O[C@H]2CC[C@]3(C=O)[C@H]4CC[C@]5(C)[C@@H](C6=CC(=O)OC6)CC[C@]5(O)[C@@H]4CC[C@]3(O)C2)[C@H](O)[C@H](O)[C@H]1O[C@@H]1O[C@H](CO)[C@@H](O)[C@H](O)[C@H]1O [CONVALLOSIDE]	0.25 µM	1 µM	443%	292%	20	9		
C[C@H]1O[C@@H](O[C@H]2CC[C@]3(C=O)[C@H]4CC[C@]5(C)[C@@H](C6=CC(=O)OC6)CC[C@]5(O)[C@@H]4CC[C@]3(O)C2)[C@H](O)[C@H](O)[C@H]1O [DESGLUCOCHEIROTOXIN]	0.05 µM	0.5 µM	300%	300%	50	10		
C[C@]12CC[C@H](O)C[C@@]1(O)CC[C@@H]1[C@@H]2CC[C@]2(C)[C@@H]([C@]3(O)COC(=O)C3)CC[C@]12O [ANTIAROTOXININ A]	0.1 µM		367%		1000			
C[C@H]1O[C@H](O[C@H]2CC[C@]3(C=O)[C@H]4CC[C@]5(C)[C@@H](C6=CC(=O)OC6)CC[C@]5(O)[C@@H]4CC[C@]3(O)C2)[C@H](O)[C@H](O[C@@H]2O[C@H](CO)[C@@H](O)[C@H](O)[C@H]2O)[C@@H]1O [GLUCOSTROPHALLOSIDE]	0.25 µM	1 µM	489%	350%	10	10		
C[C@@H]1O[C@@H](O[C@H]2C[C@@H](O)[C@]3(CO)[C@H]4[C@H](O)C[C@]5(C)[C@@H](C6=CC(=O)OC6)CC[C@]5(O)[C@@H]4CC[C@]3(O)C2)[C@H](O)[C@H](O)[C@H]1O [OUABAIN]	0.05 µM	0.05 µM	775%	249%	20	20		
C[C@H]1O[C@H](O[C@H]2CC[C@]3(C=O)[C@H]4C[C@@H](O)[C@]5(C)[C@@H](C6=CC(=O)OC6)CC[C@]5(O)[C@@H]4CC[C@]3(O)C2)[C@H](O)[C@H](O)[C@@H]1O [ANTIALLOSIDE]	0.25 µM		350%		80			
CO[C@H]1[C@@H](O[C@H]2CC[C@]3(C=O)[C@H]4CC[C@]5(C)[C@@H](C6=CC(=O)OC6)CC[C@]5(O)[C@@H]4CC[C@]3(O)C2)O[C@H](C)[C@@H](O)[C@H]1O (stereo in doubt; 18) [STROPHATHOJAVOSIDE]	0.25 µM	1 µM	567%	200%		5	10	
C[C@@H]1O[C@H](O[C@H]2CC[C@]3(C(=O)O)[C@H]4C[C@@H](O)[C@]5(C)[C@@H](C6=CC(=O)OC6)CC[C@]5(O)[C@@H]4CC[C@]3(O)C2)[C@H](O)[C@H](O)[C@H]1O [ANTIAROSIDE G]	3.75 µM	3.67 µM	419%	221%	13	20.7		
C[C@@H]1O[C@@H](O[C@H]2CC[C@@]3(CO)[C@H](CC[C@@H]4[C@@H]3CC[C@]3(C)[C@@H](C5=CC(=O)OC5)CC[C@]43O)C2)[C@H](O)[C@H](O)[C@H]1O[C@@H]1O[C@H](CO)[C@@H](O)[C@H](O)[C@H]1O [ANTIAROSIDE B]	0.38 µM	0.075 µM	373%	382%	5	100		
C[C@@H]1O[C@H](O[C@H]2CC[C@]3(C=O)[C@H]4C[C@@H](O)[C@]5(C)[C@@H](C6=CC(=O)OC6)CC[C@]5(O)[C@@H]4CC[C@]3(O)C2)[C@H](O)[C@H](O)[C@H]1O	1 µM	2 µM	243%	250%	10	15		
C[C@@H]1O[C@@H](O[C@H]2CC[C@]3(C=O)[C@H]4CC[C@]5(C)[C@@H](C6=CC(=O)OC6)CC[C@]5(O)[C@@H]4CC[C@]3(O)C2)[C@H](O)[C@H](O)[C@H]1O [CONVALLATOXIN]	0.1 µM	0.125 µM	467%	300%	10	8		
C[C@H]1O[C@H](O[C@H]2CC[C@]3(C(=O)O)[C@H]4C[C@@H](O)[C@]5(C)[C@@H](C6=CC(=O)OC6)CC[C@]5(O)[C@@H]4CC[C@]3(O)C2)[C@H](O)[C@H](O)[C@H]1O [ANTIAROSIDE H]	7.5 µM	8.33 µM	144%	260%	7.5	9.7		
C[C@H]1O[C@@H](O[C@H]2CC[C@]3(C)[C@H]4CC[C@]5(C)[C@@H](C6=CC(=O)OC6)CC[C@]5(O)[C@@H]4CC[C@]3(O)C2)[C@H](O)[C@H](O)[C@H]1O [ANTIAROSIDE A]	0.1 µM	0.083 µM	158%	150%	4.3	2		
C[C@]12[C@H](O)C[C@H]3[C@@H](CC[C@]4(O)CCCC[C@]34C=O)[C@@]1(O)CC[C@@H]2C1=CC(=O)OC1 [ANTIARIGENIN]	0.05 µM		121%		20			
C[C@@H]1O[C@H](O[C@H]2CC[C@@]3(C(=O)O)[C@H](CC[C@@H]4[C@@H]3CC[C@]3(C)[C@@H](C5=CC(=O)OC5)CC[C@]43O)C2)[C@H](O)[C@H](O)[C@H]1O [ANTIAROSIDE E]	0.42 µM	1.33 µM	264%	230%	10	7.7		

Source: ChEMBL document CHEMBL1177741, “Cardiac glycosides from Antiaris toxicaria with potent cardiotonic activity” (J Nat Prod, 2010)
